Assays:
Canis familiaris [1] = assay: tested for percent increase in coronary sinus partial pressure of oxygen (PO2) in open chest anesthetized dog at intravenous dosage of 0.10 mg/kg; format: functional, Canis lupus familiaris; details: dose 0.1 mg/kg
Canis familiaris [2] = assay: Total time in minutes elapsed from the initiation of the change until return to the pretest value of blood pressure in coronary sinus of anesthetized dog at intravenous dosage of 0.1 mg/kg; format: functional, Canis lupus familiaris
Canis familiaris [3] = assay: Tested for the percent increase in aortic blood pressure (BP) in open chest anesthetized dog at intravenous dosage of 0.10 mg/kg; format: functional, Canis lupus familiaris, Artery; details: dose 0.1 mg/kg
How it was run: (§1)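 Open-chest anesthetized dogs, compound given iv at the stated dose. Aortic blood pressure is reported as the change from the control (pre-dose) value. Other set-up follows the group's earlier cardiovascular protocol.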

Canis familiaris [4] = assay: tested for the percent increase in heart rate (HR) in open chest anesthetized dog at intravenous dosage of 0.10 mg/kg; format: functional, Canis lupus familiaris; details: dose 0.1 mg/kg
Canis familiaris [5] = assay: Total time in minutes elapsed from the initiation of the change until return to the pretest value of heart rate in coronary sinus of anesthetized dog at intravenous dosage of 0.1 mg/kg; format: functional, Canis lupus familiaris
Canis familiaris [6] = assay: Total time in minutes elapsed from the initiation of the change until return to the pretest value of oxygen partial pressure in coronary sinus of anesthetized dog at intravenous dosage of 0.1 mg/kg; format: functional, Canis lupus familiaris
[7] = Lethal dose in mice after peroral administration; format: toxicity, organism-based; details: mouse, in vivo, po
How it was run: (§2)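 Male and female mice, three per dose group, were given the compound by the stated route in increments of 0.5 log doses. The LD50 was estimated as an approximate value.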

Canis familiaris [8] = assay: Tested for percent increase in coronary sinus partial pressure of oxygen (PO2) in open chest anesthetized dog at intravenous dosage of 0.10 mg/kg; format: functional, Canis lupus familiaris; details: dose 0.1 mg/kg
[9] = Lethal dose in mice after intraperitoneal administration; format: toxicity, organism-based; details: mouse, in vivo, ip; how it was run: as §2
Canis familiaris [10] = assay: Tested for the percent increase in coronary sinus partial pressure of oxygen (PO2) in open chest anesthetized dog at intravenous dosage of 0.10 mg/kg; format: functional, Canis lupus familiaris; details: dose 0.1 mg/kg
Canis familiaris [11] = assay: Tested for percent increase in coronary sinus partial pressure of oxygen (PO2) in open chest anesthetized dog at intravenous dosage of 0.01 mg/kg; format: functional, Canis lupus familiaris
Canis familiaris [12] = assay: Total time in minutes elapsed from the initiation of the change until return to the pretest value of oxygen partial pressure in coronary sinus of anesthetized dog at intravenous dosage of 0.01 mg/kg; format: functional, Canis lupus familiaris
Canis familiaris [13] = assay: Total time in minutes elapsed from the initiation of the change until return to the pretest value of blood pressure in coronary sinus of anesthetized dog at intravenous dosage of 0.01 mg/kg; format: functional, Canis lupus familiaris
Canis familiaris [14] = assay: Total time in minutes elapsed from the initiation of the change until return to the pretest value of heart rate in coronary sinus of anesthetized dog at intravenous dosage of 0.01 mg/kg; format: functional, Canis lupus familiaris
Canis familiaris [15] = assay: Total time in minutes elapsed from the initiation of the change until return to the pretest value of blood pressure in coronary sinus of anesthetized dog at intravenous dosage of 0.10 mg/kg; format: functional, Canis lupus familiaris; details: dose 0.1 mg/kg
How it was run: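 Open-chest anesthetized dogs were given the compound intravenously. Duration is the total minutes from the start of the change until return to the pretest value. Blood pressure was recorded as change from control.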

Canis familiaris [16] = assay: Total time in minutes elapsed from the initiation of the change until return to the pretest value of oxygen partial pressure in coronary sinus of anesthetized dog at intravenous dosage of 0.10 mg/kg; format: functional, Canis lupus familiaris; details: dose 0.1 mg/kg
Canis familiaris [17] = assay: Tested for the percent increase in aortic blood pressure (BP) in open chest anesthetized dog at intravenous dosage of 0.01 mg/kg; format: functional, Canis lupus familiaris, Artery; how it was run: as §1
Canis familiaris [18] = assay: Tested for the percent increase in aortic blood pressure (BP) in open chest anesthetized dog at intravenous dosage of 0.001 mg/kg; format: functional, Canis lupus familiaris, Artery; how it was run: as §1
Canis familiaris [19] = assay: Tested for percent increase in coronary sinus partial pressure of oxygen (PO2) in open chest anesthetized dog at intravenous dosage of 0.001 mg/kg; format: functional, Canis lupus familiaris
Canis familiaris [20] = assay: Total time in minutes elapsed from the initiation of the change until return to the pretest value of oxygen partial pressure in coronary sinus of anesthetized dog at intravenous dosage of 0.001 mg/kg; format: functional, Canis lupus familiaris
Canis familiaris [21] = assay: Total time in minutes elapsed from the initiation of the change until return to the pretest value of heart rate in coronary sinus of anesthetized dog at intravenous dosage of 0.001 mg/kg; format: functional, Canis lupus familiaris
Canis familiaris [22] = assay: Total time in minutes elapsed from the initiation of the change until return to the pretest value of blood pressure in coronary sinus of anesthetized dog at intravenous dosage of 0.001 mg/kg; format: functional, Canis lupus familiaris
Canis familiaris [23] = assay: Tested for the percent increase in coronary sinus partial pressure of oxygen (PO2) in open chest anesthetized dog at intravenous dosage of 1.00 mg/kg; format: functional, Canis lupus familiaris
Canis familiaris [24] = assay: Total time in minutes elapsed from the initiation of the change until return to the pretest value of heart rate in coronary sinus of anesthetized dog at intravenous dosage of 1 mg/kg; format: functional, Canis lupus familiaris
Canis familiaris [25] = assay: Tested for the percent increase in aortic blood pressure (BP) in open chest anesthetized dog at intravenous dosage of 1.00 mg/kg; format: functional, Canis lupus familiaris, Artery; how it was run: as §1
Canis familiaris [26] = assay: Total time in minutes elapsed from the initiation of the change until return to the pretest value of blood pressure in coronary sinus of anesthetized dog at intravenous dosage of 1 mg/kg; format: functional, Canis lupus familiaris
Canis familiaris [27] = assay: Total time in minutes elapsed from the initiation of the change until return to the pretest value of oxygen partial pressure in coronary sinus of anesthetized dog at intravenous dosage of 1 mg/kg; format: functional, Canis lupus familiaris
How it was run: (§3)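 Open-chest anesthetized dogs given compound by intravenous injection. Coronary sinus PO2 was monitored, and duration was the total time in minutes from the onset of the change until return to the pretest value.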

Canis familiaris [28] = assay: Total time in minutes elapsed from the initiation of the change until return to the pretest value of oxygen partial pressure in coronary sinus of anesthetized dog at intravenous dosage of 9 mg/kg; format: functional, Canis lupus familiaris; how it was run: as §3
Canis familiaris [29] = assay: tested for percent increase in coronary sinus partial pressure of oxygen (PO2) in open chest anesthetized dog at intravenous dosage of 9.00 mg/kg; format: functional, Canis lupus familiaris
Canis familiaris [30] = assay: Total time in minutes elapsed from the initiation of the change until return to the pretest value of blood pressure in coronary sinus of anesthetized dog at intravenous dosage of 9 mg/kg; format: functional, Canis lupus familiaris
Canis familiaris [31] = assay: Total time in minutes elapsed from the initiation of the change until return to the pretest value of heart rate in coronary sinus of anesthetized dog at intravenous dosage of 9 mg/kg; format: functional, Canis lupus familiaris
Canis familiaris [32] = assay: tested for the percent increase in aortic blood pressure (BP) in open chest anesthetized dog at intravenous dosage of 9.00 mg/kg; format: functional, Canis lupus familiaris, Artery
How it was run: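 Open-chest anesthetized dogs received intravenous doses. Aortic blood pressure was recorded as the change from control.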

Canis familiaris [33] = assay: Tested for percent increase in coronary sinus partial pressure of oxygen (PO2) in open chest anesthetized dog at intravenous dosage of 1.00 mg/kg; format: functional, Canis lupus familiaris
Canis familiaris [34] = assay: Total time in minutes elapsed from the initiation of the change until return to the pretest value of blood pressure in coronary sinus of anesthetized dog at intravenous dosage of 5 mg/kg; format: functional, Canis lupus familiaris
Canis familiaris [35] = assay: Total time in minutes elapsed from the initiation of the change until return to the pretest value of heart rate in coronary sinus of anesthetized dog at intravenous dosage of 5 mg/kg; format: functional, Canis lupus familiaris
Canis familiaris [36] = assay: Total time in minutes elapsed from the initiation of the change until return to the pretest value of oxygen partial pressure in coronary sinus of anesthetized dog at intravenous dosage of 5 mg/kg; format: functional, Canis lupus familiaris; how it was run: as §3
Canis familiaris [37] = assay: Tested for the percent increase in coronary sinus partial pressure of oxygen (PO2) in open chest anesthetized dog at intravenous dosage of 5.00 mg/kg; format: functional, Canis lupus familiaris

Row | Structure (SMILES) | Duration (Canis familiaris [2]) [min] | BP (Canis familiaris [3]) [%] | HR (Canis familiaris [4]) [%] | Duration (Canis familiaris [5]) [min] | Duration (Canis familiaris [6]) [min] | LD50 [7] [mg/kg] | PO2 (Canis familiaris [8]) [%] | LD50 [9] [mg/kg] | other results
1 | CCCCNC(=O)[C@H]1OC(n2cnc3c(N)ncnc32)[C@H](O)[C@@H]1O (some centres not stated) | 40 | 5 | 16 | 40 | 30 |  |  |  | PO2 (Canis familiaris [1]): 30%
2 | C=C(C)CNC(=O)[C@H]1OC(n2cnc3c(N)ncnc32)[C@H](O)[C@@H]1O (some centres not stated) | 15 | 1 | 19 | 60 | 60 | > 1000 | 38 | 500 | 
3 | CNC(=O)[C@H]1O[C@@H](n2cnc3c(N)ncnc32)[C@H](O)[C@@H]1O | 240 |  |  |  | 240 | 20 |  | 5 | PO2 (Canis familiaris [10]): 215%; PO2 (Canis familiaris [11]): 105%; Duration (Canis familiaris [12]): 14 min; Duration (Canis familiaris [13]): 60 min; Duration (Canis familiaris [14]): 240 min
4 | Nc1ncnc2c1ncn2C1O[C@H](C(=O)NCCO)[C@@H](O)[C@H]1O (some centres not stated) |  |  |  | 15 |  | 5 |  | 2 | PO2 (Canis familiaris [10]): 163%; Duration (Canis familiaris [15]): 240 min; PO2 (Canis familiaris [11]): 75%; Duration (Canis familiaris [12]): 90 min; Duration (Canis familiaris [13]): 90 min; Duration (Canis familiaris [14]): 42 min; Duration (Canis familiaris [16]): 240 min
5 | CONC(=O)[C@H]1O[C@@H](n2cnc3c(N)ncnc32)[C@H](O)[C@@H]1O | 90 | 39 | 2 | 10 | 90 | 50 |  | 20 | PO2 (Canis familiaris [10]): 143%; PO2 (Canis familiaris [11]): 157%; Duration (Canis familiaris [12]): 60 min; Duration (Canis familiaris [13]): 41 min; BP (Canis familiaris [17]): 9%; Duration (Canis familiaris [14]): 60 min
6 | CCC(CC)NC(=O)[C@H]1OC(n2cnc3c(N)ncnc32)[C@H](O)[C@@H]1O (some centres not stated) | 110 | 9 | 11 | 110 | 110 | > 300 | 28 | 50 | 
7 | CCNC(=O)[C@H]1OC(n2cnc3c(N)[n+]([O-])cnc32)[C@H](O)[C@@H]1O (some centres not stated) |  |  |  |  |  |  |  |  | BP (Canis familiaris [18]): 27 mmHg; PO2 (Canis familiaris [19]): 37%; Duration (Canis familiaris [20]): 120 min; Duration (Canis familiaris [21]): 120 min; Duration (Canis familiaris [22]): 120 min
8 | CCOCCNC(=O)[C@H]1OC(n2cnc3c(N)ncnc32)[C@H](O)[C@@H]1O (some centres not stated) | 1 |  |  |  |  | > 1000 |  | 50 | PO2 (Canis familiaris [23]): 135%; Duration (Canis familiaris [24]): 120 min; BP (Canis familiaris [17]): 8%; BP (Canis familiaris [25]): 15%; Duration (Canis familiaris [14]): 0 min; Duration (Canis familiaris [26]): 120 min; Duration (Canis familiaris [16]): 6 min; Duration (Canis familiaris [27]): 120 min
9 | Nc1ncnc2c1ncn2C1O[C@H](C(=O)NCC(O)COc2cccc3ccccc23)[C@@H](O)[C@H]1O (some centres not stated) |  |  |  |  |  | > 300 |  | > 300 | Duration (Canis familiaris [28]): 18 min; PO2 (Canis familiaris [29]): 152%; Duration (Canis familiaris [30]): 7 min; Duration (Canis familiaris [31]): 12 min; BP (Canis familiaris [32]): 8 mmHg
10 | Nc1ncnc2c1ncn2[C@@H]1O[C@H](C(=O)NC2CCCC2)[C@@H](O)[C@H]1O | 120 | 12 | 25 | 120 | 120 | 200 | 83 | 200 | 
11 | C#CCNC(=O)[C@H]1OC(n2cnc3c(N)ncnc32)[C@H](O)[C@@H]1O (some centres not stated) | 70 | 5 | 13 | 60 | 70 | > 1000 | 50 | 200 | PO2 (Canis familiaris [23]): 133%; Duration (Canis familiaris [24]): 82 min; BP (Canis familiaris [25]): 40%; Duration (Canis familiaris [26]): 180 min; Duration (Canis familiaris [27]): 180 min
12 | Nc1ncnc2c1ncn2C1O[C@H](C(=O)NCCc2ccccc2)[C@@H](O)[C@H]1O (some centres not stated) |  |  |  |  |  | > 1000 |  | 500 | PO2 (Canis familiaris [33]): 9%; Duration (Canis familiaris [24]): 18 min; Duration (Canis familiaris [34]): 60 min; Duration (Canis familiaris [35]): 6 min; Duration (Canis familiaris [36]): 60 min; BP (Canis familiaris [25]): 11%; Duration (Canis familiaris [26]): 1 min; PO2 (Canis familiaris [37]): 44%; Duration (Canis familiaris [27]): 25 min
13 | Nc1c2ncn(C3O[C@H](C(=O)NC4CC4)[C@@H](O)[C@H]3O)c2nc[n+]1[O-] (some centres not stated) |  |  |  |  |  |  |  |  | PO2 (Canis familiaris [11]): 66%; Duration (Canis familiaris [12]): 75 min; Duration (Canis familiaris [21]): 60 min; Duration (Canis familiaris [13]): 60 min; BP (Canis familiaris [17]): 15%
14 | CCCONC(=O)[C@H]1OC(n2cnc3c(N)ncnc32)[C@H](O)[C@@H]1O (some centres not stated) | 13 | 1 | 6 | 3 | 60 | > 1000 | 52 | 200 | 
